According to ChEMBL document CHEMBL1165947, “Synthesis and antitumor activity of 2,5-bis(3'-indolyl)-furans and 3,5-bis(3'-indolyl)-isoxazoles, nortopsentin analogues” (Bioorg Med Chem, 2010):
Values after ≈ are worked out from the molar mass of the structure shown.

Tests used:
[1] = Cytotoxicity against human LXFA 629L cells after 4 days by modified propidium iodide staining-based fluorescence assay; format: functional, cell-based; settings: 96 h
Summary of the method: (§1)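 Cells cultured in RPMI 1640 with 10% fetal calf serum and 0.1 mg/mL gentamicin at 37 °C, 5% CO2. Cells from exponential cultures were trypsinized and plated at 4.000-20.000 cells/well by line. After 24 h recovery, compounds were added at five log-spaced concentrations (highest 100 μg/mL) for 4 days. Proliferation was read as DNA content with aqueous propidium iodide (7 μg/ml), fluorescence ex 530/em 620 nm. Points were run in triplicate.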

SF-268 = assay: Growth inhibition of human SF268 cells; format: functional
Summary of the method: (§2)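 Values come from the NCI in vitro disease-oriented human tumor cell screen. GI50 is the concentration giving 50% growth inhibition of tumor cells; pGI50 is its −log molar form.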

[2] = Cytotoxicity against human 1752L cells after 4 days by modified propidium iodide staining-based fluorescence assay; format: functional, cell-based; settings: 96 h; summary of the method: as §1
SK-OV-3 = assay: Growth inhibition of human SKOV3 cells; format: functional; summary of the method: as §2
[3] = Cytotoxicity against human GXF251L cells after 4 days by modified propidium iodide staining-based fluorescence assay; format: functional, cell-based; settings: GXF 251L, 96 h; summary of the method: as §1
SK-MEL-5 = assay: Growth inhibition of human SK-MEL-5 cells; format: functional; summary of the method: as §2
LNCaP = assay: Cytotoxicity against human LNCAP cells after 4 days by modified propidium iodide staining-based fluorescence assay; format: functional, cell-based; settings: 96 h; summary of the method: as §1
M14 = assay: Growth inhibition of human M14 cells; format: functional
SR = assay: Growth inhibition of human SR cells; format: functional; summary of the method: as §2
MDA-MB-231 = assay: Growth inhibition of human MDA-MB-231 cells; format: functional; summary of the method: as §2
HOP-92 = assay: Growth inhibition of human HOP92 cells; format: functional
T47D = assay: Growth inhibition of human T47D cells; format: functional; summary of the method: as §2
HT-29 = assay: Growth inhibition of human HT-29 cells; format: functional
OVCAR-5 = assay: Growth inhibition of human OVCAR5 cells; format: functional; summary of the method: as §2
NCI-H226 = assay: Growth inhibition of human NCI-H226 cells; format: functional; summary of the method: as §2
[4] = Cytotoxicity against human 1657L cells after 4 days by modified propidium iodide staining-based fluorescence assay; format: functional, cell-based; settings: 96 h; summary of the method: as §1
SK-MEL-2 = assay: Growth inhibition of human SK-MEL-2 cells; format: functional; summary of the method: as §2
DU-145 = assay: Growth inhibition of human DU145 cells; format: functional
UACC-62 = assay: Growth inhibition of human UACC62 cells; format: functional; summary of the method: as §2
CCRF-CEM = assay: Growth inhibition of human CCRF-CEM cells; format: functional
NCI-H322M = assay: Growth inhibition of human NCI-H322M cells; format: functional; summary of the method: as §2
[5] = Cytotoxicity against human LXFL 1121L cells after 4 days by modified propidium iodide staining-based fluorescence assay; format: functional, cell-based; settings: 96 h; summary of the method: as §1
[6] = Cytotoxicity against human LXFA 289L cells after 4 days by modified propidium iodide staining-based fluorescence assay; format: functional, cell-based; settings: 96 h; summary of the method: as §1
K562 = assay: Growth inhibition of human K562 cells; format: functional
RXF 393 = assay: Growth inhibition of human RXF393 cells; format: functional; summary of the method: as §2
UACC-257 = assay: Growth inhibition of human UACC257 cells; format: functional; summary of the method: as §2
PANC-1 = assay: Cytotoxicity against human PANC1 cells after 4 days by modified propidium iodide staining-based fluorescence assay; format: functional, cell-based; settings: PANC-1, 96 h; summary of the method: as §1
[7] = Growth inhibition of human […] cells; format: functional; summary of the method: as §2
LOX IMVI = assay: Growth inhibition of human LOXIMVI cells; format: functional
CWR22R = assay: Cytotoxicity against human 22Rv1 cells after 4 days by modified propidium iodide staining-based fluorescence assay; format: functional, cell-based; settings: 22Rv1, 96 h; summary of the method: as §1
T-24 = assay: Cytotoxicity against human T24 cells after 4 days by modified propidium iodide staining-based fluorescence assay; format: functional, cell-based; settings: T-24, 96 h; summary of the method: as §1
A549 = assay: Growth inhibition of human A549 cells; format: functional
SK-MEL-28 = assay: Growth inhibition of human SK-MEL-28 cells; format: functional; summary of the method: as §2
IGROV-1 = assay: Growth inhibition of human IGROV1 cells; format: functional
TK-10 = assay: Growth inhibition of human TK10 cells; format: functional; summary of the method: as §2
[8] = Growth inhibition of human Hs 578T cells; format: functional
[9] = Cytotoxicity against human BXF 1218L cells after 4 days by modified propidium iodide staining-based fluorescence assay; format: functional, cell-based; settings: 96 h; summary of the method: as §1
[10] = Cytotoxicity against human PC3M cells after 4 days by modified propidium iodide staining-based fluorescence assay; format: functional, cell-based; settings: PC-3M, 96 h; summary of the method: as §1
A498 = assay: Growth inhibition of human A498 cells; format: functional
HOP-62 = assay: Growth inhibition of human HOP62 cells; format: functional
COLO 205 = assay: Growth inhibition of human COLO205 cells; format: functional
NCI-H23 = assay: Growth inhibition of human NCI-H23 cells; format: functional; summary of the method: as §2

**Q.** For `COc1ccc2c(c1)c(-c1ccc(-c3cn(C)c4ccc(OC)cc34)o1)cn2C`, which IC50 [1] is on record?
**A.** 4.1 µg/mL (≈ 10.6 µM)

**Q.** And the GI50 (SF-268)?
**A.** 9.25 µM

**Q.** What about the IC50 [2] of the same compound?
**A.** 77.4 µg/mL (≈ 200 µM)

**Q.** And the GI50 (SK-OV-3)?
**A.** > 100 µM

**Q.** And the IC50 [3]?
**A.** 3.8 µg/mL (≈ 9.83 µM)

**Q.** What about the GI50 (SK-MEL-5) of the same compound?
**A.** 10.4 µM

**Q.** What about the IC50 (LNCaP) of the same compound?
**A.** 28.2 µg/mL (≈ 73 µM)

**Q.** What about the GI50 (M14) of the same compound?
**A.** 32.9 µM

**Q.** And the GI50 (SR)?
**A.** 1.63 µM

**Q.** What about the GI50 (MDA-MB-231) of the same compound?
**A.** 4.2 µM

**Q.** And the GI50 (HOP-92)?
**A.** 1.03 µM

**Q.** What about the GI50 (T47D) of the same compound?
**A.** 2.72 µM

**Q.** What about the GI50 (HT-29) of the same compound?
**A.** 22 µM

**Q.** What about the GI50 (OVCAR-5) of the same compound?
**A.** 2.79 µM

**Q.** What about the GI50 (NCI-H226) of the same compound?
**A.** 23.6 µM

**Q.** What about the IC50 [4] of the same compound?
**A.** > 100 µg/mL

**Q.** What about the GI50 (SK-MEL-2) of the same compound?
**A.** 2.13 µM

**Q.** And the GI50 (DU-145)?
**A.** > 100 µM

**Q.** What about the GI50 (UACC-62) of the same compound?
**A.** 3.81 µM

**Q.** And the GI50 (CCRF-CEM)?
**A.** 6.46 µM

**Q.** And the GI50 (NCI-H322M)?
**A.** > 100 µM

**Q.** What about the IC50 [5] of the same compound?
**A.** 43.4 µg/mL (≈ 112 µM)

**Q.** And the IC50 [6]?
**A.** > 100 µg/mL

**Q.** What about the GI50 (K562) of the same compound?
**A.** 2.86 µM

**Q.** What about the GI50 (RXF 393) of the same compound?
**A.** 10.4 µM

**Q.** What about the GI50 (UACC-257) of the same compound?
**A.** 27 µM

**Q.** And the IC50 (PANC-1)?
**A.** 6.4 µg/mL (≈ 16.6 µM)

**Q.** What about the GI50 [7] of the same compound?
**A.** 2.25 µM

**Q.** What about the GI50 (LOX IMVI) of the same compound?
**A.** 10.4 µM

**Q.** And the IC50 (CWR22R)?
**A.** 33.7 µg/mL (≈ 87.2 µM)

**Q.** What about the IC50 (T-24) of the same compound?
**A.** > 100 µg/mL

**Q.** And the GI50 (A549)?
**A.** 18.4 µM

**Q.** What about the GI50 (SK-MEL-28) of the same compound?
**A.** 14 µM

**Q.** What about the GI50 (IGROV-1) of the same compound?
**A.** 29.6 µM

**Q.** What about the GI50 (TK-10) of the same compound?
**A.** 11 µM

**Q.** And the GI50 [8]?
**A.** 5.11 µM

**Q.** What about the IC50 [9] of the same compound?
**A.** 15.7 µg/mL (≈ 40.6 µM)

**Q.** And the IC50 [10]?
**A.** 4.1 µg/mL (≈ 10.6 µM)

**Q.** What about the GI50 (A498) of the same compound?
**A.** > 100 µM

**Q.** What about the GI50 (HOP-62) of the same compound?
**A.** > 100 µM

**Q.** And the GI50 (COLO 205)?
**A.** 5.13 µM

**Q.** What about the GI50 (NCI-H23) of the same compound?
**A.** 17.3 µM
